We go through 74 sequences from the array DNA melting data of Ke et al. (doi:10.1101/2024.01.08.574731).

Series [1] is described as follows: folding enthalpy; higher = less favourable; fluorescence melt of hairpins on a sequencing array, two-state fit. The following applies: sodium 0.088 M. An outline of the steps: (§1)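 To match UV melts, fitted temperatures were raised by 9.35 °C. These fits were bootstrapped two-state models that gave melting temperature and folding enthalpy, combined by inverse variance over four replicates. The input was normalised Cy3 fluorescence of library hairpins with annealed Cy3 and quencher oligos on a sequenced MiSeq flow cell, imaged in 50 mM Na-HEPES pH 8.0, 25 mM NaCl in 2.5 °C steps up to 60 °C.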

Series [2] is described as follows: melting temperature; fluorescence melt of hairpins on a sequencing array, two-state fit, raised by 9.35 °C to match UV melts. The following applies: sodium 0.088 M. The essentials: as §1

As for GCCTAGCGAAAGCGATGC ((.(.((....)).).)), the folding enthalpy in series [1] is -13.4 kcal/mol. Also, in series [2], the Tm worked out at 44.1 °C.
For GCCTAGCGAAAGCTCCGC ((..(((....)))..)) the same measures were -9.3 kcal/mol and 25.9 °C.
For GCCTAGCGAAAGCTTAGC ((..(((....)))..)), the folding enthalpy in series [1] was -12.6 kcal/mol. For the same sequence, in series [2], the Tm worked out at 36.8 °C.
Take GCCTAGCGAAAGCTTCGC ((..(((....)))..)): in series [1], the folding enthalpy is -7.98 kcal/mol. Moreover, in series [2], the Tm came out at 44.6 °C.
Consider GCCTAGGGAAACCTAGGC (((((((....))))))), for which, in series [1], the folding enthalpy was -36.9 kcal/mol. For the same sequence, the Tm in series [2] came to 67.5 °C.
In the same order, the values of GCCTATGGAAACATAGAC (.(((((....))))).) are -17.4 kcal/mol and 32.6 °C.
In the same order, the values of GCCTATGGAAACGTAGGC (((((.(....).))))) are -39.8 kcal/mol and 51.1 °C.
In the same order, the values of GCCTATTCGAAAGAAGGC (((..(((....)))))) are -20.6 kcal/mol and 38.2 °C.
GCCTCAGGAAACTGAAGC ((.((((....)))).)): the folding enthalpy in series [1] was -24.9 kcal/mol. In series [2], the Tm was 36.3 °C.
With GCCTCAGGAAACTGAGAC (.(((((....))))).), the folding enthalpy in series [1] was -20.8 kcal/mol. The Tm in series [2] turned out to be 38.4 °C.
In the same order, the values of GCCTCAGGAAACTGGGGC (((.(((....))).))) are -41.9 kcal/mol and 56 °C.
In the same order, the values of GCCTCCGAAAGGAATGGC ((((((....)))..))) are -23 kcal/mol and 49.9 °C.
In the same order, the values of GCCTCCGAAAGGAGTGGC ((((((....)))..))) are -17.1 kcal/mol and 50.3 °C.
For the sequence GCCTCCGAAAGGATGGC ((((((....))).))), the folding enthalpy in series [1] is -36.6 kcal/mol. The Tm in series [2] worked out at 57 °C.
Turning to GCCTCGCGAAAGCATGGC (((..((....))..))), the folding enthalpy in series [1] was -18.4 kcal/mol. Besides, in series [2], the Tm turned out to be 53.3 °C.
Regarding GCCTCGCGAAAGCCACGC ((.(.((....)).).)), in series [1], the folding enthalpy was -6.05 kcal/mol. For the same sequence, the Tm in series [2] came out at 20.5 °C.
For GCCTCGCGAAAGCGACGC ((.((((....)))).)) the same measures were -16.5 kcal/mol and 52.6 °C.
For the sequence GCCTCGCGAAAGCGATGC ((.((((....)))).)), in series [1], the folding enthalpy was -16.7 kcal/mol. The Tm in series [2] came out at 58.2 °C.
Turning to GCCTCGCGAAAGCTAAGC ((.(.((....)).).)), in series [1], the folding enthalpy was -6.03 kcal/mol. Moreover, the Tm in series [2] is 25.6 °C.
Consider GCCTCGCGAAAGCTACGC ((.(.((....)).).)), for which the folding enthalpy in series [1] was -5.87 kcal/mol. Further, in series [2], the Tm was 20 °C.
In the same order, the values of GCCTCGCGAAAGCTTGGC (((..((....))..))) are -25.5 kcal/mol and 51.4 °C.
In the same order, the values of GCCTCGGGAAACCGGGGC (((.(((....))).))) are -36.4 kcal/mol and 66.3 °C.
Consider GCCTCTGGAAACAGAAGC ((.((((....)))).)), for which, in series [1], the folding enthalpy is -24.2 kcal/mol. Also, the Tm in series [2] is 35.6 °C.
For the sequence GCCTCTTCGAAAGAAGGC (((..(((....)))))), the folding enthalpy in series [1] was -14.8 kcal/mol. For the same sequence, the Tm in series [2] stood at 39.4 °C.
For the sequence GCCTGAGAAATCAGGC ((((((....)))))), the folding enthalpy in series [1] was -39.2 kcal/mol. For the same sequence, the Tm in series [2] came out at 62.5 °C.
For the sequence GCCTGAGGAAACTTAGGC ((((.((....)).)))), in series [1], the folding enthalpy was -31.2 kcal/mol. In addition, the Tm in series [2] was found to be 48.8 °C.
For the sequence GCCTGCCCGAAAGGGGGC (((..(((....)))))), in series [1], the folding enthalpy was -12.6 kcal/mol. The Tm in series [2] amounted to 58.1 °C.
In the same order, the values of GCCTGCGGAAACGCAGAC (.(((((....))))).) are -12.1 kcal/mol and 50 °C.
For GCCTGGAAACAGGC (((((....))))) the same measures were -27.1 kcal/mol and 63.4 °C.
With GCCTGGCGAAAGCAATGC ((.(.((....)).).)), in series [1], the folding enthalpy is -7.84 kcal/mol. Moreover, in series [2], the Tm came to 26.9 °C.
In the same order, the values of GCCTGGCGAAAGCCCAGC ((..(((....)))..)) are -10.9 kcal/mol and 47.3 °C.
In the same order, the values of GCCTGGCGAAAGCCTCGC ((..(((....)))..)) are -9.28 kcal/mol and 45.3 °C.
Take GCCTGGGCGAAAGCCGGC (((..(((....)))))): in series [1], the folding enthalpy is -23.7 kcal/mol. For the same sequence, the Tm in series [2] was 55.2 °C.
In the same order, the values of GCCTGGGGAAACTCGGGC (((.(.(....).).))) are -31.8 kcal/mol and 46.7 °C.
For GCCTGGTCGAAAGACGGC (((..(((....)))))) the same measures were -25.3 kcal/mol and 52.2 °C.
In the same order, the values of GCCTGTCGAAAGACCGGC (((.(((....))).))) are -39.5 kcal/mol and 55.8 °C.
In the case of GCCTGTCGAAAGACGGC (((.(((....)))))), the folding enthalpy in series [1] is -31.2 kcal/mol. In addition, the Tm in series [2] is 56.5 °C.
For GCCTGTGCGAAAGCAGGC (((..(((....)))))) the same measures were -26.6 kcal/mol and 56.5 °C.
In the same order, the values of GCCTGTGGAAACGCAGGC (((((.(....).))))) are -38 kcal/mol and 59.9 °C.
GCCTGTGGAAACGTAGGC ((((..(....)..)))): in series [1], the folding enthalpy is -28 kcal/mol. The Tm in series [2] was 48.2 °C.
In the same order, the values of GCCTTACGAAAGTACGGC (((.(((....))).))) are -46.5 kcal/mol and 52.2 °C.
In the same order, the values of GCCTTAGGAAACTAAGAC (.(((((....))))).) are -13.8 kcal/mol and 30.1 °C.
Consider GCCTTCGAAAGAAAGGC ((((((....))).))), for which, in series [1], the folding enthalpy was -30.3 kcal/mol. Moreover, the Tm in series [2] is 54 °C.
GCCTTCGAAAGAACTGGC ((((((....)))..))): in series [1], the folding enthalpy was -21.9 kcal/mol. Further, the Tm in series [2] turned out to be 35.7 °C.
As to GCCTTCGAAAGAAGCGGC ((((((....)))..))), in series [1], the folding enthalpy is -18.1 kcal/mol. Further, the Tm in series [2] was 47.2 °C.
For GCCTTCGAAAGAAGGGGC ((((((....)))..))) the same measures were -17.8 kcal/mol and 53.8 °C.
Regarding GCCTTCGGAAACGAGGGC (((.(((....))).))), the folding enthalpy in series [1] is -33.6 kcal/mol. The Tm in series [2] worked out at 56.7 °C.
In the same order, the values of GCCTTCTCGAAAGAGGGC (((..(((....)))))) are -23.8 kcal/mol and 44.3 °C.
For GCCTTGCGAAAGCAAAGC ((.((((....)))).)) the same measures were -14.9 kcal/mol and 55.9 °C.
In the same order, the values of GCCTTGCGAAAGCAACGC ((.((((....)))).)) are -14.3 kcal/mol and 54.7 °C.
As for GCCTTGCGAAAGCAATGC ((.((((....)))).)), in series [1], the folding enthalpy was -17.4 kcal/mol. In addition, the Tm in series [2] was 56.9 °C.
For the sequence GCCTTGCGAAAGCACAGC ((..(((....)))..)), the folding enthalpy in series [1] is -7.49 kcal/mol. In addition, the Tm in series [2] came to 45.1 °C.
Regarding GCCTTGCGAAAGCACGGC (((.(((....))).))), the folding enthalpy in series [1] is -49.4 kcal/mol. The Tm in series [2] came out at 57.8 °C.
With GCCTTGCGAAAGCATGGC (((.(((....))).))), the folding enthalpy in series [1] is -44.8 kcal/mol. Besides, the Tm in series [2] worked out at 62.1 °C.
Take GCCTTGCGAAAGCGTGGC (((..((....))..))): in series [1], the folding enthalpy was -22.8 kcal/mol. The Tm in series [2] is 60.3 °C.
On to GCCTTGCGAAAGCTATGC ((.(.((....)).).)), for which the folding enthalpy in series [1] was -8.48 kcal/mol. Moreover, the Tm in series [2] worked out at 44.5 °C.
GCCTTGGCGAAAGCCGGC (((..(((....)))))): in series [1], the folding enthalpy is -12.9 kcal/mol. The Tm in series [2] was 56.9 °C.
For GCCTTTCGAAAGAACGGC (((.(((....))).))) the same measures were -39.5 kcal/mol and 48.8 °C.
In the same order, the values of GCCTTTGGAAACAAAAGC ((.((((....)))).)) are -12.2 kcal/mol and 29.3 °C.
GCCTTTGGAAACAAAGAC (.(((((....))))).): the folding enthalpy in series [1] was -21.9 kcal/mol. Besides, the Tm in series [2] came to 34.7 °C.
As to GCCTTTGGAAACAAAGGC (((((((....))))))), the folding enthalpy in series [1] is -38.4 kcal/mol. Further, the Tm in series [2] amounted to 66.7 °C.
For GCGAAAATCGC ((((...)))) the same measures were -14.1 kcal/mol and 45 °C.
With GCGAAACATCGC ((((....)))), in series [1], the folding enthalpy was -21.5 kcal/mol. Moreover, the Tm in series [2] amounted to 48.7 °C.
Turning to GCGAAACGAAAGTTACGC (((.(((....))).))), the folding enthalpy in series [1] is -40.1 kcal/mol. For the same sequence, in series [2], the Tm amounted to 58.6 °C.
For GCGAAACGAAAGTTCGC (((.(((....)))))), in series [1], the folding enthalpy was -32.9 kcal/mol. Also, the Tm in series [2] is 62.7 °C.
With GCGAAACGAAAGTTGCGC (((.(((....))).))), in series [1], the folding enthalpy was -35.8 kcal/mol. Besides, the Tm in series [2] was found to be 65.7 °C.
For GCGAAAGGAAACTCTCGC ((((.((....)).)))) the same measures were -28.1 kcal/mol and 38.3 °C.
For GCGAAAGGAAACTTTCAC (.(((((....))))).), the folding enthalpy in series [1] was -19.1 kcal/mol. Moreover, the Tm in series [2] was found to be 32.6 °C.
Regarding GCGAAAGGAAACTTTCGC (((((((....))))))), in series [1], the folding enthalpy is -44.2 kcal/mol. For the same sequence, in series [2], the Tm is 64.6 °C.
In the case of GCGAAAGGAAACTTTTGC ((.((((....)))).)), the folding enthalpy in series [1] was -32.1 kcal/mol. The Tm in series [2] amounted to 45.9 °C.
For GCGAACAATCGC ((((....)))) the same measures were -18.3 kcal/mol and 39.9 °C.
In the same order, the values of GCGAACAGTCGC ((((....)))) are -16.4 kcal/mol and 42.1 °C.
On to GCGAACATCGC ((((...)))), for which the folding enthalpy in series [1] was -17.1 kcal/mol. Moreover, in series [2], the Tm was 45.6 °C.
For GCGAACATTCGC ((((....)))) the same measures were -21.4 kcal/mol and 48.2 °C.
